Seven compounds from ChEMBL document CHEMBL1817557, “Synthesis and biological evaluation of orally active hypolipidemic agents” (J Med Chem, 2011) can be followed below.

Values after ≈ are worked out from the molar mass of the structure shown.

The test system of series [1] is Mus musculus. The series can be described thus: Hypolipidemic activity in Swiss albino mouse assessed as decrease in plasma triglyceride level at 50 mg/kg, po administered daily for 8 days measured on day 9 by spectrophotometry relative to control. More on the design: scale not given: the % may be the effect or the level left. Type of series: functional. The essentials:
(§1)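 Male Swiss albino mice (moderately hypertriglyceridemic model) dosed by oral gavage at 50 mg/kg body weight once daily for 8 days; plasma triglyceride and total cholesterol measured. Percent change calculated relative to vehicle-treated control group; mean ± SE, n = 10 mice per group.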

Series [2] concerns Mus musculus. The series can be described thus: Hypolipidemic activity in Swiss albino mouse assessed as decrease in plasma total cholesterol level at 50 mg/kg, po administered daily for 8 days measured on day 9 by spectrophotometry relative to control. The format is functional. More on the design: scale not given: the % may be the effect or the level left. The essentials: as §1

A short description of series [3]: Octanol-buffer partition coefficient, log P of the compound at pH 7.4 by HPLC. Type of series: physicochemical. The essentials: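 Partition coefficient determined by HPLC in an octanol–buffer system at pH 7.4, 25 °C.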
Series [4] can be described thus: Aqueous solubility of the compound in 0.2 M hydrochloric acid buffer at pH 1.0 after 4 hrs by HPLC method. Type of series: physicochemical.
Series [5] in a line: Aqueous solubility of the compound in 0.1 M citric acid buffer at pH 3.0 after 4 hrs by HPLC method. The format is physicochemical. Particulars: pH 3, 4 h.
Series [6] in a line: Aqueous solubility of the compound in 0.1 M phosphate buffer at pH 5.2 after 4 hrs by HPLC method. The format is physicochemical.
Series [7] is described as follows: Aqueous solubility of the compound in 0.2 M phosphate buffer at pH 7.4 after 4 hrs by HPLC method. The format is physicochemical.
Series [8] can be described thus: Aqueous solubility of the compound in 0.1 M boric acid buffer at pH 9.0 after 4 hrs by HPLC method. Type of series: physicochemical.
The subject of series [9] is Mus musculus. The experiment in a line: Hypolipidemic activity in Swiss albino mouse assessed as change in plasma total cholesterol level at 50 mg/kg, po administered daily for 8 days measured on day 9 by spectrophotometry relative to control. Type of series: functional. The essentials:
as §1

`Cc1oc(=O)oc1COC(=O)C(C)(C)Oc1ccc(C(=O)c2ccc(Cl)cc2)cc1`: the Activity in [1] amounted to 27.2%; in series [2] it was 11.2%. Further, in [3], the logD amounted to 4.35. The solubility at 4 h in series [4] (0.2 M hydrochloric acid buffer, pH 1) came to 230 ng/mL (≈ 534 nM); in series [6] it was 3 ng/mL (≈ 6.96 nM); in series [7], 2 ng/mL (≈ 4.64 nM); in series [8] it was 4 ng/mL (≈ 9.28 nM). Further, in series [5], the solubility came to 2 ng/mL (≈ 4.64 nM).
Take `CC(C)(C)C(=O)OCOC(=O)C(C)(C)Oc1ccc(C(=O)c2ccc(Cl)cc2)cc1`: the Activity in [1] is recorded as 45%; in [2], 9%. For the same compound, in [3], the logD came to 4.7. Also, the solubility at 4 h was 1 ng/mL (≈ 2.31 nM) in series [6], 2 ng/mL (≈ 4.62 nM) in series [7] and 1 ng/mL (≈ 2.31 nM) in [8].
With `CC(C)OC(=O)C(C)(C)Oc1ccc(C(=O)c2ccc(Cl)cc2)cc1` [FENOFIBRATE], the Activity was 48.6% in series [1] and 5.5% in series [2]. In addition, the logD in series [3] was 4.78.
Regarding `CC(=O)OC(C)OC(=O)C(C)(C)Oc1ccc(C(=O)c2ccc(Cl)cc2)cc1` (centres undefined), the Activity is listed as 33.1% in [1] and -3.5% in series [9]. This compound also came in with a logD in series [3] of 4.65. The solubility at 4 h in series [6] came out at 3 ng/mL (≈ 7.41 nM); in [7], 2 ng/mL (≈ 4.94 nM); in [8], 3 ng/mL (≈ 7.41 nM).
In the case of `CC(C)(Oc1ccc(C(=O)c2ccc(Cl)cc2)cc1)C(=O)OCCN1CCOCC1`, the figures for the Activity in series [1] and in series [2] were 27.6% and 2.4%, respectively. In series [3], the log distribution coefficient (logD) was 3.5. Further, the solubility worked out at 5 ng/mL (≈ 11.6 nM) in series [4] (buffer, pH 1, 4 h) and 15 ng/mL (≈ 34.7 nM) in series [5]. For the same compound, the solubility at 4 h was found to be 38000 ng/mL (≈ 88000 nM) in series [6], 1920 ng/mL (≈ 4450 nM) in [7] and 4800 ng/mL (≈ 11100 nM) in [8].
On to `CC(C)OC(=O)OC(C)OC(=O)C(C)(C)Oc1ccc(C(=O)c2ccc(Cl)cc2)cc1` (centres undefined), for which the Activity in [1] stood at 47%; in series [2], 7.7%. In series [3], this compound showed a logD of 5.43. The solubility at 4 h in [6] turned out to be 1 ng/mL (≈ 2.23 nM); in [7], 1 ng/mL (≈ 2.23 nM); in series [8], 22 ng/mL (≈ 49 nM).
For the compound `CC(C)OC(=O)OCOC(=O)C(C)(C)Oc1ccc(C(=O)c2ccc(Cl)cc2)cc1`, the Activity in series [1] is listed as 33.1%; in series [2] it was 7.2%. Besides, the logD in series [3] was determined as 4.91. In series [5], this compound displayed a solubility of 2 ng/mL (≈ 4.6 nM). Moreover, the solubility at 4 h in series [6] came to 2 ng/mL (≈ 4.6 nM); in series [7], 2 ng/mL (≈ 4.6 nM); in series [8] it was 6 ng/mL (≈ 13.8 nM).
